DDE Tn7 FP inh – DD(E)-Tn7 binding inhibition, primary FP screen | FP displacement of FITC-Tn7 peptide from fibrin DD(E); 0% = median of compound wells per plate | AID 720508 | P02675 | inhibition, % at 8.3 µM | 370,000 compounds, 0.13% hits;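 active = inhibition above the mean of compounds falling within the control limits plus 3 SD of them, cut at about 14% in these data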
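Test system: human clot-derived fibrin DD(E) complex / Quantity: 2 µM final DD(E) protein / Incubation: 10 min plus 3 h, room temperature / Measured by: fluorescence polarization / Benchmarks: high control of 10 µM Aha-Tn7 peptide / Replicates: singlicate testing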
DDE Tn6 FP inh – inhibitors of Tn6 peptide binding to human fibrin DD(E); Fibrin DD(E) TRITC-Tn6 fluorescence polarization displacement; inhibition, % at 8.3 µM; 370,000 compounds, 0.21% hits; AID 720509;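 active = inhibition above a per-campaign cutoff: mean of compounds within control limits plus 3 SD, cut at about 15% in these data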
ABHD4 inh – ABHD4 (mouse) inhibition, primary FP screen | Q8VD66 | inhibition, % at 8.92 µM | 370,000 compounds, 0.54% hits | purified mABHD4, FP-Rh probe fluorescence polarization;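 active = inhibition exceeding the mean over every tested compound plus 3 SD, cut at about 30% in these data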
Target sequence (Q8VD66 whole entry, looked up): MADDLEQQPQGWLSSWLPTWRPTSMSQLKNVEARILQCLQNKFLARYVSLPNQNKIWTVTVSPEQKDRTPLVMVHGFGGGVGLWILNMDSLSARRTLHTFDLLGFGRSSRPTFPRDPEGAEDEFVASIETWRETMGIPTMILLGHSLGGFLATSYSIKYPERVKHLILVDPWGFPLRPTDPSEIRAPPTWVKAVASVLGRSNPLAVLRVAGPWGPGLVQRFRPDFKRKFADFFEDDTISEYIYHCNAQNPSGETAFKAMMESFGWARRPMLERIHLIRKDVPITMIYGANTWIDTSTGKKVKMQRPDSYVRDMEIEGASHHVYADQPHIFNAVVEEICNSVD
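Test system: mABHD4 protein; Read-out basis: % inhibition; Incubation: 45 min + 60 min at 25 °C; Repeats: single replicate; Technique: fluorescence polarization with parallel and perpendicular emission, 525/598 nm; Compound: 8.92 µM, single dose; Benchmarks: full inhibition S159A mutant plus DMSO, zero as sample-well median.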
HTRA1 inh – HTRA1 (human) protease inhibition | Q92743 | recombinant HTRA1, FP-rhodamine activity-based probe, fluorescence polarization | inhibition, % at 5.96 µM | 340,000 compounds, 0.5% hits | AID 504803; in the data active = inhibition above about 36%
TCR CD3 inh – inhibitors of human TCR-CD3 interaction. TAMRA-labeled TCR probe fluorescence, biochemical. inhibition, % at 9.4 µM. 360,000 compounds, 0.37% hits; in the data active = inhibition above about 19%;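 note: recombinant mutant TCR 2C K166C tagged with TAMRA read by polarization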
ABHD4 confirm – ABHD4 (mouse) inhibition, FP confirmation. shares compounds with ABHD4 inh. purified mABHD4, FP-Rh probe fluorescence polarization. inhibition, % at 8.92 µM. 1,800 compounds, 55% hits. AID 720658;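 active = mean inhibition across replicates above the hit cutoff set in the primary screen, cut at about 30% in these data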
Large screens that a line does not name were inactive (follow-up assays come after a bar, where shown). Sampled rows, rich in hits. Any-hit rate of the full collection: about 1.3%.

CC1=CC2(O)OCCN(CCO)C2=CC1=O (stereo unspecified)	ABHD4 inh 30.2 | ABHD4 confirm inactive
O=C(CSc1nc2ccccc2c(=O)n1-c1ccc(Cl)c(Cl)c1)Nc1ccc2c(c1)CCC2	none (no result: HTRA1 inh)
COc1cccc(C(=O)NNc2nc(C)cc(C)n2)c1	none
COC(=O)c1cc2c(c3c4cc(C)ccc4n(S(=O)(=O)c4ccc(C)cc4)c13)C(=O)N(Cc1ccc(C(F)(F)F)cc1)C2	none (no result: HTRA1 inh)
CN(C(=S)NC(=O)C1CC1)c1ccc(O)cc1	ABHD4 inh 30 | ABHD4 confirm inactive
CN1/C(=C\C=O)C(C)(C)c2ccccc21	none
O=S(=O)(c1ccc(NC(=S)N/N=C/c2ccc(O)c(O)c2)cc1)N1CCOCC1	ABHD4 inh 31 | ABHD4 confirm inactive
O=C(COc1ccccc1)Nc1nc2cc3c(cc2s1)OCO3	ABHD4 inh 36 | ABHD4 confirm 40
Cc1csc(-c2cc(C(=O)NCc3cc(C(F)(F)F)cc(C(F)(F)F)c3)n[nH]2)c1	none (no result: HTRA1 inh)
O=C(Nc1sc2c(c1C(=O)O)CCCCC2)c1cccs1	none
O=C(Nc1ccc(C(=O)N2CCCC(CO)C2)cc1)c1ccc(Br)o1 (stereo unspecified)	none
COC(=O)C1=C(C)N(Cc2cccc(C(F)(F)F)c2)C(=NCc2ccc3c(c2)OCO3)NC1c1ccc(Cl)cc1 (stereo unspecified)	ABHD4 inh 40 (no result: HTRA1 inh) | ABHD4 confirm 82
O=C(O)C1CCN(S(=O)(=O)c2ccc3[nH]ccc3c2)CC1	ABHD4 inh 30 | ABHD4 confirm inactive
Cc1cc(C)cc(NCc2cc3c(cc2[N+](=O)[O-])OCO3)c1	ABHD4 inh 31 | ABHD4 confirm inactive
O=C(O)CCN1C(=O)C2C3CC(C2C1=O)C1C(c2ccccc2)c2sc(=O)n(-c4ccccc4)c2SC31 (stereo unspecified)	none
CN(C)CCOC(=O)COc1ccc(Cl)cc1	ABHD4 inh 62 | ABHD4 confirm inactive
CCOc1ccccc1NC(=O)Nc1cc(C(=O)O)ccc1C	none
O=C1CC(Nc2ccc(N3CCOCC3)cc2)C(=O)N1CCc1ccccc1 (stereo unspecified)	ABHD4 inh 33 | ABHD4 confirm inactive
O=C1C=C(NCC2CCCO2)CC(c2ccccc2)C1 (stereo unspecified)	none
O=C(Nc1ccc(F)c(Cl)c1)C1Cc2c(-c3ccc(Cl)cc3)ccnc2O1 (stereo unspecified)	none (no result: HTRA1 inh)
O=C(NN=C1CCCC1)c1cc(Br)ccc1O	none
O=C(O)CCN1C(=O)/C(=C2\C(=O)N(Cc3ccccc3Cl)c3ccccc32)SC1=S	none
Oc1ccc(Cl)cc1Nc1nc(NCC2CCCO2)c2ccccc2n1 (stereo unspecified)	ABHD4 inh 35 | ABHD4 confirm 31
O=C(COCc1ccncc1)N1CCN(c2ccc(F)cc2Cl)CC1	none (no result: HTRA1 inh, TCR CD3 inh)
CCC(C)NC(=O)Nc1ccc(Br)cc1 (stereo unspecified)	none
O=C(O)c1cccc(N/N=C/C2=C(Cl)c3cc(Cl)ccc3SC2)c1	ABHD4 inh 30 | ABHD4 confirm 87
O=C(O)c1cccc(N/N=C/c2ccc(F)c(F)c2)c1	none
Oc1ccc(C=Nc2cccc3ccccc23)c(O)c1	ABHD4 inh 30 | ABHD4 confirm inactive
COc1ccc2nc(Nc3nc(C)c(C(C)=O)s3)sc2c1	ABHD4 inh 35 | ABHD4 confirm 54
COC(=O)[C@@H](NCc1ccc(B(O)O)cc1)C(C)C	ABHD4 inh 48 | ABHD4 confirm 36
COc1ccc(N2C(=O)CC(Nc3ccc(N4CCOCC4)cc3)C2=O)c(OC)c1 (stereo unspecified)	ABHD4 inh 49 | ABHD4 confirm inactive
O=C(Cn1[nH]c(=O)c2ccccc2c1=O)OCC(=O)c1ccc(F)cc1	none
Cc1ccc(-n2nc(C)c3c2OC(N)=C(C#N)C3c2ccco2)cc1 (stereo unspecified)	ABHD4 inh 41 | ABHD4 confirm inactive
CCCCc1c(-c2ccccc2OC)ncn1C1CCCC1	none (no result: HTRA1 inh)
CCOC(=O)c1c(-c2ccccc2)oc2ccc(OCC(=O)NNC(=O)CCC(=O)O)cc12	none
O=C(NCc1cccs1)C1(S(=O)(=O)c2ccccc2)CC=CC1	none
O=C(CNc1ccc2ccccc2c1)N/N=C/c1ccccn1	ABHD4 inh 39 (no result: HTRA1 inh) | ABHD4 confirm inactive
Cn1c(-c2ccsc2)c(-c2cccs2)c2cc(-c3ccc4cc[nH]c4c3)ccc21	ABHD4 inh 35 | ABHD4 confirm 40
COc1ccc(S(=O)(=O)N2CCC(NC(=O)c3ccccc3)CC2)cc1	ABHD4 inh 39 | ABHD4 confirm inactive
N#Cc1c(N(CCO)CCO)nc(N)c2c(N)nc3c(c12)CC(=O)N3Cc1cccs1	none (no result: DDE Tn7 FP inh, DDE Tn6 FP inh, ABHD4 inh, TCR CD3 inh)
COc1ccc(-c2cc3ccc(F)cc3cn2)cc1	none
O=C(NN=Cc1ccc(O)cc1O)c1ccccc1NS(=O)(=O)c1cccs1	ABHD4 inh 33 | ABHD4 confirm 36
CN(c1ccccc1)c1ccc(/C=C(\CCC(=O)O)c2nc3ccccc3s2)cc1[N+](=O)[O-]	ABHD4 inh 69 | ABHD4 confirm 62
C/C=C/COC(=O)c1[nH]c2c(c1C)C(=O)CC(c1ccco1)C2 (stereo unspecified)	ABHD4 inh 31.9 | ABHD4 confirm inactive
CC(O)CSc1nc2c(c(=O)n(C)c(=O)n2C)n1CCCc1ccccc1 (stereo unspecified)	none
O=S(=O)(c1ccc2c(c1)OCCO2)N1CCC(n2cnc3cc(F)ccc32)CC1	none
COC(=O)c1ccc(OCC(=O)Nc2ccccc2C(=O)NC2CC2)cc1	none
Cc1ccccc1NC(=O)Cc1nc(COC(=O)c2cc([N+](=O)[O-])ccc2NCCO)cs1	ABHD4 inh 39.5 | ABHD4 confirm inactive
COc1ccccc1N1C(=O)C2C(c3ccc(F)cc3)NN(C(=O)c3ccc(C)cc3)C2C1=O (stereo unspecified)	ABHD4 inh 33.7 | ABHD4 confirm inactive
COc1cc(/C=N/NC(=O)c2ccc(COc3cc(C)ccc3C(C)C)cc2)cc(OC)c1O	none
COc1ccc(Cl)cc1NS(=O)(=O)c1ccc2c(c1)NC(=O)CCS2	ABHD4 inh 32 | ABHD4 confirm inactive
COc1ccc(NC(=O)c2sc(NC(=O)COc3ccccc3)nc2C)cc1	ABHD4 inh 50 | ABHD4 confirm 60

Bioassay records from PubChem.
